For experiment [1], the system named is Aspergillus fumigatus. In words: Induction of change in cytosolic small ribosomal subunit S15, putative protein level in iTRAQ114 labelled secreted fraction of drug-susceptible Aspergillus fumigatus KU80 delta-akuB at 0.12 ug/ml after 24 hrs in YPD medium by MS (MS/MS) analysis relative to control. The experiment is classed as functional. In outline: (§1)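 Conidia at 1 × 10⁵/ml grown shaking at 37°C in YPD with or without 0.12 μg/ml caspofungin; mycelia filtered at 24 or 48 h. Secreted fraction taken from the filtrate; cell wall/plasma membrane pellet recovered after French-press lysis and a 5,000 × g spin. Proteins trypsin-digested and iTRAQ-labelled, drug vs no-drug channels at each time, then 2D LC-MS/MS. Protein ratio is the median of ratios from uniquely assigned peptides after median normalization.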

Experiment [2] deals with Aspergillus fumigatus. In words: Induction of change in glucosamine-fructose-6-phosphate aminotransferase protein level in iTRAQ-118 labelled cell wall fraction of drug-resistant Aspergillus fumigatus EMFR-S678P at 0.12 ug/ml after 24 hrs in YPD medium by MS (MS/MS) analysis relative to control. It counts as functional, organism-based. In outline: (§2)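 Conidia at 1 × 10⁵/ml were grown at 37°C, shaking at 225 rpm, in YPD with or without 0.12 μg/ml caspofungin for 24 or 48 h. The culture filtrate was kept as the secreted fraction. Mycelia were lysed by French press in HEPES/glycerol/EDTA/PMSF/DTT buffer, and the 5,000 × g pellet was washed to give CW/PM. Proteins were reduced, alkylated and trypsin-digested at 37°C overnight, then iTRAQ-labelled and run by 2D LC-MS/MS. Ratios are the median of unique-peptide ratios, median-normalized, versus the no-drug control.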

In experiment [3] the test system is Aspergillus fumigatus. In words: Induction of change in 60s ribosomal protein L24, putative protein level in iTRAQ114 labelled cell wall fraction of drug-susceptible Aspergillus fumigatus KU80 delta-akuB at 0.12 ug/ml after 24 hrs in YPD medium by MS (MS/MS) analysis relative to control. The experiment is classed as functional. Summed up:
as §1

The subject of experiment [4] is Aspergillus fumigatus. In words: Induction of change in stearic acid desaturase (SdeA), putative gene expression in drug-susceptible Aspergillus fumigatus KU80 delta-akuB at 0.12 ug/ml after 24 hrs in YPD medium by microarray analysis relative to control. The experiment is classed as functional. In outline: (§3)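 Mycelia grown from 1 × 10⁵ conidia/ml in YPD at 37°C, 225 rpm, with or without 0.12 μg/ml caspofungin. Total RNA extracted, DNase-treated; 2 μg labelled per TIGR SOP M007 for whole-genome array hybridization. Three independent experiments with dye flip (6 replicates); >2-fold change deemed significant.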

In experiment [5] the test system is Aspergillus fumigatus. In words: Induction of change in hypothetical gene locus AFUA_6G06840 expression in drug-susceptible Aspergillus fumigatus KU80 delta-akuB at 0.12 ug/ml after 48 hrs in YPD medium by microarray analysis relative to control. The experiment is classed as functional. Summed up:
as §3

In experiment [6] the test system is Aspergillus fumigatus. In words: Induction of change in transcriptional repressor TupA/RocA, putative protein level in iTRAQ-118 labelled cell wall fraction of drug-susceptible Aspergillus fumigatus KU80 delta-akuB at 0.12 ug/ml after 24 hrs in YPD medium by MS (MS/MS) analysis relative to control. The experiment is classed as functional. In outline: (§4)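 Conidia (1 × 10⁵/ml) grown in YPD, 37°C, 225 rpm, ± 0.12 μg/ml caspofungin; filtrate taken as secreted fraction, French-press lysate 5,000 × g pellet as cell wall/plasma membrane. Trypsin digests 8-plex iTRAQ-labelled (drug-free channels as references), pooled, 2D-chromatography, MS/MS. Median-normalized; protein ratio = median of unique-peptide ratios, log2 normalized.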

The subject of experiment [7] is Aspergillus fumigatus. In words: Induction of change in Mn superoxide dismutase MnSOD protein level in iTRAQ114 labelled cell wall fraction of drug-susceptible Aspergillus fumigatus KU80 delta-akuB at 0.12 ug/ml after 24 hrs in YPD medium by MS (MS/MS) analysis relative to control. It counts as functional. In outline:
as §1

Experiment [8] deals with Aspergillus fumigatus. In words: Induction of change in ribosomal protein L27a protein level in iTRAQ114 labelled cell wall fraction of drug-susceptible Aspergillus fumigatus KU80 delta-akuB at 0.12 ug/ml after 24 hrs in YPD medium by MS (MS/MS) analysis relative to control. The experiment is classed as functional.
In experiment [9] the test system is Aspergillus fumigatus. In words: Induction of change in GNAT family acetyltransferase, putative protein level in iTRAQ-118 labelled cell wall fraction of drug-susceptible Aspergillus fumigatus KU80 delta-akuB at 0.12 ug/ml after 24 hrs in YPD medium by MS (MS/MS) analysis relative to control. It counts as functional. Summed up:
as §1

Experiment [10] has as its system Aspergillus fumigatus. In words: Induction of change in ThiJ/PfpI family protein level in iTRAQ-118 labelled cell wall fraction of drug-resistant Aspergillus fumigatus EMFR-S678P at 0.12 ug/ml after 24 hrs in YPD medium by MS (MS/MS) analysis relative to control. The experiment is classed as functional. Summed up: as §2
Experiment [11] has as its system Aspergillus fumigatus. In words: Induction of change in ribosomal protein L26 protein level in iTRAQ-116 labelled secreted fraction of drug-resistant Aspergillus fumigatus EMFR-S678P at 0.12 ug/ml after 48 hrs in YPD medium by MS (MS/MS) analysis relative to control. The experiment is classed as functional, organism-based. In outline:
as §2

Experiment [12] relates to Aspergillus fumigatus. In words: Induction of change in IgE-binding gene expression in drug-susceptible Aspergillus fumigatus KU80 delta-akuB at 0.12 ug/ml after 48 hrs in YPD medium by microarray analysis relative to control. The experiment is classed as functional. Summed up:
(§5)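 Mycelia grown in YPD ± 0.12 μg/ml caspofungin (1 × 10⁵ conidia/ml, 37°C, shaking) and harvested at 24 or 48 h. Total RNA extracted, DNase-treated and quality-checked; 2 μg labelled per TIGR SOP M007 and hybridized to whole-genome arrays. Three independent experiments with dye flip (6 replicates); drug vs untreated fold change.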

In experiment [13] the test system is Aspergillus fumigatus. In words: Induction of change in 14-alpha sterol demethylase Cyp51A protein level in iTRAQ-118 labelled cell wall fraction of drug-resistant Aspergillus fumigatus EMFR-S678P at 0.12 ug/ml after 24 hrs in YPD medium by MS (MS/MS) analysis relative to control. The experiment is classed as functional, organism-based. Summed up: as §2
In experiment [14] the test system is Aspergillus fumigatus. In words: Induction of change in allergen Asp F4 protein level in iTRAQ-118 labelled cell wall fraction of drug-resistant Aspergillus fumigatus EMFR-S678P at 0.12 ug/ml after 24 hrs in YPD medium by MS (MS/MS) analysis relative to control. It counts as functional. In outline: as §2
Experiment [15] has as its system Aspergillus fumigatus. In words: Induction of change in ubiquinol-cytochrome C reductase complex core protein 2, putative protein level in iTRAQ-118 labelled cell wall fraction of drug-susceptible Aspergillus fumigatus KU80 delta-akuB at 0.12 ug/ml after 24 hrs in YPD medium by MS (MS/MS) analysis relative to control. It counts as functional. Summed up:
as §4

Experiment [16] concerns Aspergillus fumigatus. In words: Induction of change in ribosomal protein L26 gene expression in drug-susceptible Aspergillus fumigatus KU80 delta-akuB at 0.12 ug/ml after 24 hrs in YPD medium by microarray analysis relative to control. The experiment is classed as functional. Summed up:
as §3

Experiment [17] deals with Aspergillus fumigatus. In words: Induction of change in eukaryotic translation elongation factor 1 subunit Eef1-beta, putative protein level in iTRAQ-116 labelled secreted fraction of drug-resistant Aspergillus fumigatus EMFR-S678P at 0.12 ug/ml after 48 hrs in YPD medium by MS (MS/MS) analysis relative to control. It counts as functional. Summed up: as §2
Experiment [18] deals with Aspergillus fumigatus. In words: Induction of change in hypothetical gene locus AFUA_4G11270 expression in drug-susceptible Aspergillus fumigatus KU80 delta-akuB at 0.12 ug/ml after 48 hrs in YPD medium by microarray analysis relative to control. It counts as functional. In outline:
as §5

Activity calls are given as the source filed them. The calls are words filed in the database; no cut-off is given here.

These results are taken from ChEMBL document CHEMBL1687827, “Profiling the Aspergillus fumigatus proteome in response to caspofungin” (2011).

On to `CC[C@H](C)C[C@H](C)CCCCCCCCC(=O)N[C@H]1C[C@@H](O)[C@@H](NCCN)NC(=O)[C@@H]2[C@@H](O)CCN2C(=O)[C@H]([C@H](O)CCN)NC(=O)[C@H]([C@H](O)[C@@H](O)c2ccc(O)cc2)NC(=O)[C@@H]2C[C@@H](O)CN2C(=O)[C@H]([C@@H](C)O)NC1=O` [CASPOFUNGIN], for which the “fold change (FC)” value in the experiment with Aspergillus fumigatus [1] is recorded as -1; with Aspergillus fumigatus [3], 1.5; in the experiment with Aspergillus fumigatus [4], -4.6; in the experiment on Aspergillus fumigatus [5], -2.1; in the experiment with Aspergillus fumigatus [6], -2.1; in the experiment with Aspergillus fumigatus [7], -1.2. Moreover, the “fold change (FC)” value in the experiment on Aspergillus fumigatus [8] was 1.9; in the experiment on Aspergillus fumigatus [9], -2.6; in the experiment with Aspergillus fumigatus [10], 1.23; in the experiment on Aspergillus fumigatus [12], 7.6; with Aspergillus fumigatus [14] it was 1.07; in the experiment with Aspergillus fumigatus [15] it was -2. The “fold change (FC)” value in the experiment with Aspergillus fumigatus [16] is reported as 5.3; in the experiment on Aspergillus fumigatus [17], -1.74; in the experiment with Aspergillus fumigatus [18], 3.7. Besides, the outcome in the experiment on Aspergillus fumigatus [2], in the experiment on Aspergillus fumigatus [11] and in the experiment on Aspergillus fumigatus [13] was inactive.
